From PMC3856692 (Biochemistry, 2013)
Entries after “also recorded” stand apart in the source; their conditions may differ. Primed or numbered codes have the meaning given here. No end group written: not given here. 5FAM′ = 5-carboxyfluorescein

Assays:
CHIP [1] = biological target: T1, CHIP (Homo sapiens, UniProt Q9UNE7); test: Fluorescence polarization; type: binding; settings: FP, 20 nM tracer, Figure 2
T1 sequence (Q9UNE7 1-303): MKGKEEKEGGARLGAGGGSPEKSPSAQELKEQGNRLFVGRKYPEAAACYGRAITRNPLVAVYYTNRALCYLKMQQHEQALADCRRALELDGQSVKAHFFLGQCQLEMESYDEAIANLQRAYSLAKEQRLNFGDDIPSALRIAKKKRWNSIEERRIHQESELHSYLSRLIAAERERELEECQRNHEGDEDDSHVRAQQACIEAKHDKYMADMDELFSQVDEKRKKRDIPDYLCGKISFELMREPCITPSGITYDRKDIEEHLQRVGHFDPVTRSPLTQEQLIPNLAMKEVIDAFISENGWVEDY

CHIP [2] = biological target: T1, CHIP; test: Biolayer interferometry; type: binding; settings: for Binding to CHIP (in words): BLI, Figure 1d / Figure 5
[3] = 15N relaxation measurements, oligomeric state; type: physicochemical; settings: 15N relaxation experiments
CHIP [4] = test: 1H-15N TROSY NMR of 15N-labeled Hsc70 with CHIP; type: binding, Human; settings: for Change of C-terminal resonances on CHIP binding (in words): residues 639-646 (GPTIEEVD)
Procedure, shortened: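 800 MHz TROSY of 15N full-length Hsc70 (uncleaved His tag) in 50 mM K2PO4, 110 µM NRLLLTG, 1 mM ADP, 5 mM MgCl2, 10 mM KCl, 0.02% NaN3, pH 7.2. Spectra: Hsc70 alone at 100 µM (12 h); Hsc70:CHIP 57:21 µM and 40:30 µM (52 h each); 67 µM 1:1 with CHIP; 60 µM 1:1:1 with UbcH5. Tail assigned from 250 µM triple-labelled Hsc70(391–646) 3D spectra at 30 °C.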

CHIP [5] = test: 1D 15N NMR relaxation of Hsc70 with or without CHIP; set-up: species or system Human; settings: 15N relaxation
Procedure, shortened: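 15N-labelled full-length Hsc70 with uncleaved N-terminal His tag, 67 µM in 50 mM K2PO4, 200 µM NRLLLTG, 1 mM ADP, 5 mM MgCl2, 10 mM KCl, 0.02% NaN3, pH 7.2, 25 °C, with or without CHIP, at 800 MHz. 1D 15N R1 (10 h) and R2 (4.5 h) experiments were run, plus CSA/dipolar cross-correlated relaxation (T 10.2 ms). The 9.6–8.6 and 8.6–7.8 ppm regions were integrated and fitted single-exponentially, with jackknife errors.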

[6] = biological target: T2, CHIP (C-terminus of Hsc70 Interacting Protein), full-length human (human, UniProt Q9UNE7 1-303); test: fluorescence polarisation
T2 sequence (looked up): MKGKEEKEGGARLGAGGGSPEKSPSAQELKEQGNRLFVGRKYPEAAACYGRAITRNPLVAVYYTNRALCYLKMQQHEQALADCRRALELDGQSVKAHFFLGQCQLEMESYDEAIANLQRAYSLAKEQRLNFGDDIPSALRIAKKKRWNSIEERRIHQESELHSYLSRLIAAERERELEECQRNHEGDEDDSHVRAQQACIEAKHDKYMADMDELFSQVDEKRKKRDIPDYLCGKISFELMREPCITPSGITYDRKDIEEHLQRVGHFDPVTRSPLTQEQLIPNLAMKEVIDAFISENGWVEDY

5FAM-DVEEM
Binding / affinity of fluorescent probes for CHIP (in words) (CHIP [1]): no affinity for CHIP
Binding / affinity of fluorescent probes for CHIP (in words) (CHIP [1]; listed as DVEEM): had no affinity for CHIP

5FAM-MEEVD
Binding / affinity of fluorescent probes for CHIP (in words) (CHIP [1]): nearly identical affinity to the longer peptide
Binding / affinity of fluorescent probes for CHIP (in words) (CHIP [1]; listed as MEEVD): binds with affinity equal to that of the longer probe

Hsc70ΔEEVD: Hsc70 mutant lacking the EEVD sequence
Binding to CHIP (in words) (CHIP [2]): Neither the Hsc70ΔSBD, nor the Hsc70ΔEEVD mutant displayed any ability to bind CHIP; also recorded: cannot bind CHIP

NBD: nucleotide-binding domain, Hsc70 residues 1–383
Binding to CHIP (in words) (CHIP [2]; listed as Hsc70ΔSBD): Neither the Hsc70ΔSBD, nor the Hsc70ΔEEVD mutant displayed any ability to bind CHIP; also recorded: cannot bind CHIP

SBD: substrate-binding domain, Hsc70 residues 391–646
Oligomeric state (in words) [3]: dimeric

wtHsc70: Human full-length Hsc70 (HspA8; 1–646)
Hsc70-CHIP binding stoichiometry (CHIP [2]; Hsc70 per CHIP): two molecules of Hsc70
Kd (CHIP [2]; abstract, binding of Hsc70 to CHIP): ~60 nM
Slower dissociation than C-terminal peptide (CHIP [2]; koff, wtHsc70 vs C-terminal peptide): ~ 5 fold
Apparent molecular weight of the Hsc70-CHIP complex (CHIP [2]; two molecules of Hsc70 and CHIP homodimer): 210 kDa
Increase in binding free energy relative to isolated C-terminal peptide (CHIP [2]; wtHsc70 vs C-terminal peptide): 1.08 kcal/M
Extra binding free energy beyond EEVD (CHIP [2]; wtHsc70 vs isolated peptide): 1.08 kcal/mol
Oligomeric state (in words) [3]: monomeric at 100 µM
Change of TROSY spectrum on addition of UbcH5c or excess CHIP (in words) (CHIP [4]; 1:1:1 15N Hsc70, CHIP and UbcH5c, 60 µM, or excess CHIP (data not shown)): does not further change the spectrum
Change of TROSY spectrum on CHIP binding (in words) (CHIP [4]; 800 MHz, ADP and NRLLLTG bound state, pH 7.2, 25°C, 1:1 wtHsc70:CHIP): barely distinguishable from that of wtHsc70 alone
Change of resonances of residues 616–636 on CHIP binding (in words) (CHIP [4]; assigned upstream residues 616–636 of unstructured tail): remained visible and relatively unaffected by the presence of CHIP
Change of C-terminal resonances on CHIP binding (in words) (CHIP [4]): progressively disappear upon complex formation; also recorded: disappear from the wtHsc70 NMR spectrum
Change of C-terminal resonances on CHIP binding (in words) (CHIP [4]; listed as Hsc70): disappear from the NMR spectrum
Rotational correlation time of structured area with vs without CHIP (in words) (CHIP [5]): not increased upon binding to CHIP

B1: 5FAM-MEEVD (peptide)
peptide: {5FAM′}-MEEVD
Kd [6]: 1500 ± 76 nM

B2: 5FAM-DDTSRMEEVD (Hsp90α-derived C-terminus, residues 723-732) (peptide)
peptide: {5FAM′}-DDTSRMEEVD
binding result [6]: binds
